Legend:
Type in all cases: functional
CCRF-CEM = assay: Growth inhibition of human CCRF-CEM cells at 10 uM incubated for 48 hrs by sulforhodamine B assay relative to control; conditions: read-out: GI
Outline: (§1)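 Single-dose screen at 10 μM final: cells in RPMI 1640, 5% FBS, 2 mM L-glutamine, plated 5,000–40,000/well, preincubated 24 h at 37°C, 5% CO2; drug 48 h; adherent cells fixed with 10% TCA, suspension cells with 16% TCA; SRB stain, absorbance 515 nm; percentage growth versus untreated control, with time-zero plates.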

HL-60(TB) = assay: Growth inhibition of human HL-60(TB) cells at 10 uM incubated for 48 hrs by sulforhodamine B assay relative to control; conditions: HL-60, 48 h, read-out: GI
Outline: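 Single dose of 10 µM in the NCI ~60-line panel. Cells grown in RPMI 1640 with 5% FBS and 2 mM L-glutamine, plated and pre-incubated 24 h, then exposed 48 h at 37°C under 5% CO2. Suspension cells fixed with TCA (16% final) and stained with sulforhodamine B, A515 read. Reported as percent growth versus untreated control and as GI%.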

K562 = assay: Growth inhibition of human K562 cells at 10 uM incubated for 48 hrs by sulforhodamine B assay relative to control; conditions: K562, 48 h, read-out: GI; outline: as §1
MOLT-4 = assay: Growth inhibition of human MOLT4 cells at 10 uM incubated for 48 hrs by sulforhodamine B assay relative to control; conditions: MOLT-4, 48 h, read-out: GI; outline: as §1
SR = assay: Growth inhibition of human SR cells at 10 uM incubated for 48 hrs by sulforhodamine B assay relative to control; conditions: read-out: GI
Outline: (§2)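 NCI single-dose screen: cells grown in RPMI 1640 with 5% FBS and 2 mM L-glutamine, plated at 5,000–40,000 cells/well and preincubated 24 h at 37 °C, 5% CO2. Compounds taken from DMSO stock and tested at final 10 µM for 48 h. Cells fixed with TCA, stained with 0.4% SRB, absorbance read at 515 nm. Percentage growth calculated against untreated controls; controls held DMSO at the same dilution.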

HOP-92 = assay: Growth inhibition of human HOP92 cells at 10 uM incubated for 48 hrs by sulforhodamine B assay relative to control; conditions: HOP-92, 48 h, read-out: GI; outline: as §1
NCI-H226 = assay: Growth inhibition of human NCI-H226 cells at 10 uM incubated for 48 hrs by sulforhodamine B assay relative to control; conditions: NCI-H226, 48 h, read-out: GI; outline: as §1
NCI-H322M = assay: Growth inhibition of human NCI-H322M cells at 10 uM incubated for 48 hrs by sulforhodamine B assay relative to control; conditions: read-out: GI; outline: as §1
HCC 2998 = assay: Growth inhibition of human HCC2998 cells at 10 uM incubated for 48 hrs by sulforhodamine B assay relative to control; conditions: HCC 2998, 48 h, read-out: GI; outline: as §1
HCT-15 = assay: Growth inhibition of human HCT15 cells at 10 uM incubated for 48 hrs by sulforhodamine B assay relative to control; conditions: HCT-15, 48 h, read-out: GI; outline: as §1
SF-268 = assay: Growth inhibition of human SF268 cells at 10 uM incubated for 48 hrs by sulforhodamine B assay relative to control; conditions: SF-268, 48 h, read-out: GI; outline: as §2
SF-295 = assay: Growth inhibition of human SF295 cells at 10 uM incubated for 48 hrs by sulforhodamine B assay relative to control; conditions: SF-295, 48 h, read-out: GI; outline: as §2
SF-539 = assay: Growth inhibition of human SF539 cells at 10 uM incubated for 48 hrs by sulforhodamine B assay relative to control; conditions: SF-539, 48 h, read-out: GI; outline: as §2
SNB-75 = assay: Growth inhibition of human SNB75 cells at 10 uM incubated for 48 hrs by sulforhodamine B assay relative to control; conditions: SNB-75, 48 h, read-out: GI; outline: as §2
LOX IMVI = assay: Growth inhibition of human LOXIMVI cells at 10 uM incubated for 48 hrs by sulforhodamine B assay relative to control; conditions: read-out: GI; outline: as §1
MDA-MB-435 = assay: Growth inhibition of human MDA-MB-435 cells at 10 uM incubated for 48 hrs by sulforhodamine B assay relative to control; conditions: MDA-MB-435, 48 h, read-out: GI; outline: as §1
SK-MEL-2 = assay: Growth inhibition of human SK-MEL-2 cells at 10 uM incubated for 48 hrs by sulforhodamine B assay relative to control; conditions: SK-MEL-2, 48 h, read-out: GI; outline: as §2
IGROV-1 = assay: Growth inhibition of human IGROV1 cells at 10 uM incubated for 48 hrs by sulforhodamine B assay relative to control; conditions: IGROV-1, 48 h, read-out: GI; outline: as §1
OVCAR-3 = assay: Growth inhibition of human OVCAR3 cells at 10 uM incubated for 48 hrs by sulforhodamine B assay relative to control; conditions: OVCAR-3, 48 h, read-out: GI; outline: as §1
OVCAR-4 = assay: Growth inhibition of human OVCAR4 cells at 10 uM incubated for 48 hrs by sulforhodamine B assay relative to control; conditions: OVCAR-4, 48 h, read-out: GI; outline: as §1
OVCAR-8 = assay: Growth inhibition of human OVCAR8 cells at 10 uM incubated for 48 hrs by sulforhodamine B assay relative to control; conditions: OVCAR-8, 48 h, read-out: GI; outline: as §1
786-0 = assay: Growth inhibition of human 786-0 cells at 10 uM incubated for 48 hrs by sulforhodamine B assay relative to control; conditions: 786-0, 48 h, read-out: GI; outline: as §1
A498 = assay: Growth inhibition of human A498 cells at 10 uM incubated for 48 hrs by sulforhodamine B assay relative to control; conditions: A498, 48 h, read-out: GI; outline: as §1
UO-31 = assay: Growth inhibition of human UO31 cells at 10 uM incubated for 48 hrs by sulforhodamine B assay relative to control; conditions: UO-31, 48 h, read-out: GI; outline: as §2
DU-145 = assay: Growth inhibition of human DU145 cells at 10 uM incubated for 48 hrs by sulforhodamine B assay relative to control; conditions: DU-145, 48 h, read-out: GI; outline: as §1
MCF7 = assay: Growth inhibition of human MCF7 cells at 10 uM incubated for 48 hrs by sulforhodamine B assay relative to control; conditions: MCF7, 48 h, read-out: GI; outline: as §1
MDA-MB-231 = assay: Growth inhibition of human MDA-MB-231 cells at 10 uM incubated for 48 hrs by sulforhodamine B assay relative to control; conditions: MDA-MB-231, 48 h, read-out: GI; outline: as §1
BT-549 = assay: Growth inhibition of human BT549 cells at 10 uM incubated for 48 hrs by sulforhodamine B assay relative to control; conditions: BT-549, 48 h, read-out: GI; outline: as §1
T47D = assay: Growth inhibition of human T47D cells at 10 uM incubated for 48 hrs by sulforhodamine B assay relative to control; conditions: read-out: GI; outline: as §2
MDA-MB-468 = assay: Growth inhibition of human MDA-MB-468 cells at 10 uM incubated for 48 hrs by sulforhodamine B assay relative to control; conditions: MDA-MB-468, 48 h, read-out: GI; outline: as §1

| SMILES | inhibition of growth at 10 µM (CCRF-CEM) | inhibition of growth at 10 µM (HL-60(TB)) | inhibition of growth at 10 µM (K562) | inhibition of growth at 10 µM (MOLT-4) | inhibition of growth at 10 µM (SR) | inhibition of growth at 10 µM (HOP-92) | inhibition of growth at 10 µM (NCI-H226) | inhibition of growth at 10 µM (NCI-H322M) | inhibition of growth at 10 µM (HCC 2998) | inhibition of growth at 10 µM (HCT-15) | inhibition of growth at 10 µM (SF-268) | inhibition of growth at 10 µM (SF-295) | inhibition of growth at 10 µM (SF-539) | inhibition of growth at 10 µM (SNB-75) | inhibition of growth at 10 µM (LOX IMVI) | inhibition of growth at 10 µM (MDA-MB-435) | inhibition of growth at 10 µM (SK-MEL-2) | inhibition of growth at 10 µM (IGROV-1) | inhibition of growth at 10 µM (OVCAR-3) | inhibition of growth at 10 µM (OVCAR-4) | further results |
| --- | --- | --- | --- | --- | --- | --- | --- | --- | --- | --- | --- | --- | --- | --- | --- | --- | --- | --- | --- | --- | --- |
| CC(=O)C1=C(C)NC(SCc2nnc(-c3ccc(Cl)cc3)o2)=NC1c1ccc(F)cc1 (stereo not given) | < 10% | 11.5% | < 10% | < 10% | 19.1% | < 10% | 11.6% | < 10% | < 10% | < 10% | < 10% | < 10% | < 10% | 16.8% | < 10% | < 10% | < 10% | 15.4% | < 10% | < 10% | inhibition of growth at 10 µM (OVCAR-8): < 10%; inhibition of growth at 10 µM (786-0): 16.4%; inhibition of growth at 10 µM (A498): < 10%; inhibition of growth at 10 µM (UO-31): 26.1%; inhibition of growth at 10 µM (DU-145): < 10%; inhibition of growth at 10 µM (MCF7): 10.6%; inhibition of growth at 10 µM (MDA-MB-231): 17%; inhibition of growth at 10 µM (BT-549): < 10%; inhibition of growth at 10 µM (T47D): 24.1%; inhibition of growth at 10 µM (MDA-MB-468): 11.3% |
| CCOC(=O)C1=C(C)NC(SCc2nnc(-c3ccc(OC)cc3)o2)=NC1c1ccc(F)cc1 (stereo not given) | 15.3% | 12% | < 10% | < 10% | 15.9% | 21.4% | 10.4% | < 10% | < 10% | < 10% | < 10% | < 10% | < 10% | 17.5% | < 10% | < 10% | < 10% | < 10% | < 10% | < 10% | inhibition of growth at 10 µM (OVCAR-8): < 10%; inhibition of growth at 10 µM (786-0): < 10%; inhibition of growth at 10 µM (A498): < 10%; inhibition of growth at 10 µM (UO-31): 21.7%; inhibition of growth at 10 µM (DU-145): < 10%; inhibition of growth at 10 µM (MCF7): < 10%; inhibition of growth at 10 µM (MDA-MB-231): < 10%; inhibition of growth at 10 µM (BT-549): < 10%; inhibition of growth at 10 µM (T47D): 33.3%; inhibition of growth at 10 µM (MDA-MB-468): < 10% |
| CC(=O)C1=C(C)NC(SCc2nnc(-c3ccc(C)cc3)o2)=NC1c1ccc(F)cc1 (stereo not given) | 11.9% | 19.2% | < 10% | < 10% | 19.1% | < 10% | 10.4% | < 10% | < 10% | < 10% | < 10% | < 10% | < 10% | < 10% | < 10% | < 10% | < 10% | 11% | < 10% | < 10% | inhibition of growth at 10 µM (OVCAR-8): < 10%; inhibition of growth at 10 µM (786-0): 15.4%; inhibition of growth at 10 µM (A498): < 10%; inhibition of growth at 10 µM (UO-31): 16.4%; inhibition of growth at 10 µM (DU-145): < 10%; inhibition of growth at 10 µM (MCF7): < 10%; inhibition of growth at 10 µM (MDA-MB-231): < 10%; inhibition of growth at 10 µM (BT-549): 13.9%; inhibition of growth at 10 µM (T47D): 25.6%; inhibition of growth at 10 µM (MDA-MB-468): < 10% |
| COc1ccc(-c2nnc(CSC3=NC(c4ccc(F)cc4)C(C(C)=O)=C(C)N3)o2)cc1 (stereo not given) | 15.7% | 15.2% | < 10% | 10.9% | 13.3% | 16.5% | < 10% | < 10% | < 10% | < 10% | < 10% | < 10% | < 10% | 17.3% | < 10% | < 10% | < 10% | < 10% | < 10% | 12.2% | inhibition of growth at 10 µM (OVCAR-8): < 10%; inhibition of growth at 10 µM (786-0): < 10%; inhibition of growth at 10 µM (A498): < 10%; inhibition of growth at 10 µM (UO-31): 29.7%; inhibition of growth at 10 µM (DU-145): < 10%; inhibition of growth at 10 µM (MCF7): 10.5%; inhibition of growth at 10 µM (MDA-MB-231): 14.4%; inhibition of growth at 10 µM (BT-549): < 10%; inhibition of growth at 10 µM (T47D): 28.9%; inhibition of growth at 10 µM (MDA-MB-468): < 10% |
| CCOC(=O)C1=C(C)NC(SCc2nnc(-c3ccc(Cl)cc3)o2)=NC1c1ccc(OC)cc1 (stereo not given) | 12.9% | < 10% | < 10% | < 10% | 18.1% | 17.6% | 11.8% | < 10% | < 10% | < 10% | < 10% | < 10% | < 10% | 18.9% | < 10% | < 10% | < 10% | 17.8% | < 10% | < 10% | inhibition of growth at 10 µM (OVCAR-8): < 10%; inhibition of growth at 10 µM (786-0): 18.8%; inhibition of growth at 10 µM (A498): < 10%; inhibition of growth at 10 µM (UO-31): 20.3%; inhibition of growth at 10 µM (DU-145): < 10%; inhibition of growth at 10 µM (MCF7): < 10%; inhibition of growth at 10 µM (MDA-MB-231): 10.2%; inhibition of growth at 10 µM (BT-549): 16.9%; inhibition of growth at 10 µM (T47D): 15.2%; inhibition of growth at 10 µM (MDA-MB-468): < 10% |

From ChEMBL document CHEMBL4190234, “Design, synthesis and anticancer activity of new monastrol analogues bearing 1,3,4-oxadiazole moiety” (Eur J Med Chem, 2017)
